Tested on: HEK-293T
Assay: Multiplex assay against HEK293T;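 for Population Tubulin-Different-Phenotype (%): share of the cells with healthy nuclei that show this phenotype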
Format: toxicity, cell-based
Settings: human
Method in brief: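 Values for tubulin, mitochondrial-mass and membrane-permeability phenotypes are per cents of cells with healthy nuclei. These cells were identified by CellPathfinder machine-learning gating of live cells that had been stained at seeding with Hoechst33342, BioTracker Green Microtubule Cytoskeleton Dye, MitoTracker Red and Annexin V Alexa Fluor 680 and imaged on a CQ1 microscope at 37°C and 5% CO2 after compound addition. The gating first set Hoechst high-intensity objects apart from normal cells, then split normal cells into healthy, pyknosed or fragmented nuclei, and pyknosed cells into mitotic or apoptotic.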

[1] = 12 h, 1 µM, compound concentration 1 uM, replicate 1
[2] = 12 h, 1 µM, compound concentration 1 uM, replicate 2
[3] = 12 h, 10 µM, compound concentration 10 uM, replicate 1
[4] = 12 h, 10 µM, compound concentration 10 uM, replicate 2
[5] = 24 h, 1 µM, compound concentration 1 uM, replicate 1
[6] = 24 h, 1 µM, compound concentration 1 uM, replicate 2
[7] = 24 h, 10 µM, compound concentration 10 uM, replicate 1
[8] = 24 h, 10 µM, compound concentration 10 uM, replicate 2
[9] = 48 h, 1 µM, compound concentration 1 uM, replicate 1
[10] = 48 h, 1 µM, compound concentration 1 uM, replicate 2
[11] = 48 h, 10 µM, compound concentration 10 uM, replicate 1
[12] = 48 h, 10 µM, compound concentration 10 uM, replicate 2

## O=C(Nc1ccc(-n2nc(-c3cccnc3)cc2C(F)(F)F)cn1)c1ccc(-c2ccccc2)c(F)c1 [BI 2049]
[1]
  Population Apoptotic (%): 46%
  Population Fragmented Nuclei (%): 22%
  Population Healthy Nuclei (%): 24%
  Population Hoechst High Intensity Objects (%): 21%
  Population Membrane Permeable-Phenotype (%): 0%
  Population Mitochondria Different-Phenotype (%): 60%
  Population Mitotic Cells (%): 53%
  Population Normal (%): 78%
  Population Pyknosed Nuclei (%): 53%
  Population Tubulin-Different-Phenotype (%): 10%
  Total Cell Count: 147
[2]
  Population Apoptotic (%): 3%
  Population Fragmented Nuclei (%): 11%
  Population Healthy Nuclei (%): 37%
  Population Hoechst High Intensity Objects (%): 2%
  Population Membrane Permeable-Phenotype (%): 3%
  Population Mitochondria Different-Phenotype (%): 8%
  Population Mitotic Cells (%): 96%
  Population Normal (%): 97%
  Population Pyknosed Nuclei (%): 51%
  Population Tubulin-Different-Phenotype (%): 1%
  Total Cell Count: 166
[3]
  Population Apoptotic (%): 63%
  Population Fragmented Nuclei (%): 12%
  Population Healthy Nuclei (%): 23%
  Population Hoechst High Intensity Objects (%): 11%
  Population Membrane Permeable-Phenotype (%): 3%
  Population Mitochondria Different-Phenotype (%): 90%
  Population Mitotic Cells (%): 36%
  Population Normal (%): 88%
  Population Pyknosed Nuclei (%): 64%
  Population Tubulin-Different-Phenotype (%): 65%
  Total Cell Count: 254
[4]
  Population Apoptotic (%): 12%
  Population Fragmented Nuclei (%): 5%
  Population Healthy Nuclei (%): 47%
  Population Hoechst High Intensity Objects (%): 3%
  Population Membrane Permeable-Phenotype (%): 9%
  Population Mitochondria Different-Phenotype (%): 15%
  Population Mitotic Cells (%): 88%
  Population Normal (%): 96%
  Population Pyknosed Nuclei (%): 47%
  Population Tubulin-Different-Phenotype (%): 13%
  Total Cell Count: 276
[5]
  Population Apoptotic (%): 65%
  Population Fragmented Nuclei (%): 25%
  Population Healthy Nuclei (%): 30%
  Population Hoechst High Intensity Objects (%): 26%
  Population Membrane Permeable-Phenotype (%): 6%
  Population Mitochondria Different-Phenotype (%): 59%
  Population Mitotic Cells (%): 34%
  Population Normal (%): 73%
  Population Pyknosed Nuclei (%): 43%
  Population Tubulin-Different-Phenotype (%): 31%
  Total Cell Count: 143
[6]
  Population Apoptotic (%): 12%
  Population Fragmented Nuclei (%): 7%
  Population Healthy Nuclei (%): 73%
  Population Hoechst High Intensity Objects (%): 4%
  Population Membrane Permeable-Phenotype (%): 3%
  Population Mitochondria Different-Phenotype (%): 6%
  Population Mitotic Cells (%): 87%
  Population Normal (%): 95%
  Population Pyknosed Nuclei (%): 19%
  Population Tubulin-Different-Phenotype (%): 4%
  Total Cell Count: 212
[7]
  Population Apoptotic (%): 60%
  Population Fragmented Nuclei (%): 12%
  Population Healthy Nuclei (%): 27%
  Population Hoechst High Intensity Objects (%): 13%
  Population Membrane Permeable-Phenotype (%): 3%
  Population Mitochondria Different-Phenotype (%): 82%
  Population Mitotic Cells (%): 39%
  Population Normal (%): 86%
  Population Pyknosed Nuclei (%): 60%
  Population Tubulin-Different-Phenotype (%): 53%
  Total Cell Count: 266
[8]
  Population Apoptotic (%): 5%
  Population Fragmented Nuclei (%): 6%
  Population Healthy Nuclei (%): 64%
  Population Hoechst High Intensity Objects (%): 2%
  Population Membrane Permeable-Phenotype (%): 6%
  Population Mitochondria Different-Phenotype (%): 14%
  Population Mitotic Cells (%): 94%
  Population Normal (%): 97%
  Population Pyknosed Nuclei (%): 29%
  Population Tubulin-Different-Phenotype (%): 23%
  Total Cell Count: 339
[9]
  Population Apoptotic (%): 54%
  Population Fragmented Nuclei (%): 27%
  Population Healthy Nuclei (%): 35%
  Population Hoechst High Intensity Objects (%): 18%
  Population Membrane Permeable-Phenotype (%): 2%
  Population Mitochondria Different-Phenotype (%): 20%
  Population Mitotic Cells (%): 46%
  Population Normal (%): 81%
  Population Pyknosed Nuclei (%): 37%
  Population Tubulin-Different-Phenotype (%): 14%
  Total Cell Count: 166
[10]
  Population Apoptotic (%): 11%
  Population Fragmented Nuclei (%): 7%
  Population Healthy Nuclei (%): 83%
  Population Hoechst High Intensity Objects (%): 2%
  Population Mitochondria Different-Phenotype (%): 3%
  Population Mitotic Cells (%): 88%
  Population Normal (%): 97%
  Population Pyknosed Nuclei (%): 8%
  Population Tubulin-Different-Phenotype (%): 6%
  Total Cell Count: 420
[11]
  Population Apoptotic (%): 55%
  Population Fragmented Nuclei (%): 14%
  Population Healthy Nuclei (%): 28%
  Population Hoechst High Intensity Objects (%): 18%
  Population Membrane Permeable-Phenotype (%): 1%
  Population Mitochondria Different-Phenotype (%): 52%
  Population Mitotic Cells (%): 44%
  Population Normal (%): 81%
  Population Pyknosed Nuclei (%): 56%
  Population Tubulin-Different-Phenotype (%): 40%
  Total Cell Count: 298
[12]
  Population Apoptotic (%): 7%
  Population Fragmented Nuclei (%): 6%
  Population Healthy Nuclei (%): 82%
  Population Hoechst High Intensity Objects (%): 2%
  Population Membrane Permeable-Phenotype (%): 5%
  Population Mitochondria Different-Phenotype (%): 4%
  Population Mitotic Cells (%): 92%
  Population Normal (%): 97%
  Population Pyknosed Nuclei (%): 10%
  Population Tubulin-Different-Phenotype (%): 21%
  Total Cell Count: 633

Reference: ChEMBL document CHEMBL4689842, “EUbOPEN Chemogenomics Library wave 1” (2021)
